In ChEMBL document CHEMBL3751842, “Novel triazolothiadiazines act as potent anticancer agents in liver cancer cells through Akt and ASK-1 proteins” (Bioorg Med Chem, 2016):
Calls of active or inactive are those of the source. The calls are words filed in the database; no cut-off is given here.

Tests used:
[1] = target: T1, Mitogen-activated protein kinase kinase kinase 5 (Homo sapiens) (UniProt Q99683); assay: Activation of ASK1 in human HuH7 cells assessed as SAPK/JNK phosphorylation after 24 to 48 hrs by Western blot analysis; assay type: cell-based; conditions: Huh-7
T1 sequence (whole entry): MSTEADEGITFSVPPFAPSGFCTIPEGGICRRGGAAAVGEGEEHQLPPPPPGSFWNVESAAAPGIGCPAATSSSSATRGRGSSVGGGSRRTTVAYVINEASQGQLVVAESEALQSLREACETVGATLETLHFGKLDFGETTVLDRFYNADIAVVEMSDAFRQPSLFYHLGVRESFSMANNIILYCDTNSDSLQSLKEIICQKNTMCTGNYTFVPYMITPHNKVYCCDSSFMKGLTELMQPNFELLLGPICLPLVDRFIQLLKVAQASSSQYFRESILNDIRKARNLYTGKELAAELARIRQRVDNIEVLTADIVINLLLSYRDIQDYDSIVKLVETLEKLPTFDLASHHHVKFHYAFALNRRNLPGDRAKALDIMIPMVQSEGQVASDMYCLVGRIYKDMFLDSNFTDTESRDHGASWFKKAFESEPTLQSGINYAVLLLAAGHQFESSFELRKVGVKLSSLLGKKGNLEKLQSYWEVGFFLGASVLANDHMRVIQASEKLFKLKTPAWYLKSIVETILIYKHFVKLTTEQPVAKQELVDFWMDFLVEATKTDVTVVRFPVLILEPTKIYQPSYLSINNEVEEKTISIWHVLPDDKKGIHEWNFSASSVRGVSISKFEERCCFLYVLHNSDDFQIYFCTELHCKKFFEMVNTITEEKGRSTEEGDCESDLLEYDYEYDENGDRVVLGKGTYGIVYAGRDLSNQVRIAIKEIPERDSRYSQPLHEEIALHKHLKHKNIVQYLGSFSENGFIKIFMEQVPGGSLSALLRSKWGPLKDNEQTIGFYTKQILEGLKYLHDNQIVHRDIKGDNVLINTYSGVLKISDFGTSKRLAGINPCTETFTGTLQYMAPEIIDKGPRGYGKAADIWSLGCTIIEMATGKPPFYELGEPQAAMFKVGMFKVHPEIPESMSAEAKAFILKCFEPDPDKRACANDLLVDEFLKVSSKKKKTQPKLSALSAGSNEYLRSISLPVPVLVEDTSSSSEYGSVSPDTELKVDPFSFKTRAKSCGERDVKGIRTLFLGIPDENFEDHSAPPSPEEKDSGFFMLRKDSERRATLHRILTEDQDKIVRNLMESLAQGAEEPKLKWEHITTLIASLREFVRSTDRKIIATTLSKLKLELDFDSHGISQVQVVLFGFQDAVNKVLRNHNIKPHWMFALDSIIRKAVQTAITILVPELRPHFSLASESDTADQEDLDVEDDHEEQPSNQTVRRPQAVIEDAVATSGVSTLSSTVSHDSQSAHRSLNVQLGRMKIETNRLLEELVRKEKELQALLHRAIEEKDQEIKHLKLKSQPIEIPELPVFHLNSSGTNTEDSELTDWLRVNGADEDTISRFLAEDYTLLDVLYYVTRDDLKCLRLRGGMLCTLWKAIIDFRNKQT
Summary of the method: (§1)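 Cells were exposed to compound or DMSO control for 24 or 48 h. Lysates were loaded at […] protein per lane and immunoblotted with antibodies diluted 1:100 to 1:500 in 5% BSA-TBS-T. Targets were p-Akt (Ser473), Akt, p-GSK3-α/β (Ser21/9), GSK3-α/β, SAPK/JNK, p-SAPK/JNK (Thr183/Tyr185), PARP, p-β-catenin, β-catenin, cyclin D1, p-ASK1 (S83) and p-ASK1 (S966). Actin served as the loading control.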

[2] = target: T1, Mitogen-activated protein kinase kinase kinase 5 (Homo sapiens); assay: Activation of ASK1 in human Mahlavu cells assessed as SAPK/JNK phosphorylation after 24 to 48 hrs by Western blot analysis; assay type: cell-based; summary of the method: as §1
[3] = target: T2, Catenin beta-1 (Homo sapiens) (UniProt P35222); assay: Induction of beta-catenin phosphorylation in human Mahlavu cells after 24 to 48 hrs by Western blot analysis; assay type: cell-based; summary of the method: as §1
T2 sequence (whole entry): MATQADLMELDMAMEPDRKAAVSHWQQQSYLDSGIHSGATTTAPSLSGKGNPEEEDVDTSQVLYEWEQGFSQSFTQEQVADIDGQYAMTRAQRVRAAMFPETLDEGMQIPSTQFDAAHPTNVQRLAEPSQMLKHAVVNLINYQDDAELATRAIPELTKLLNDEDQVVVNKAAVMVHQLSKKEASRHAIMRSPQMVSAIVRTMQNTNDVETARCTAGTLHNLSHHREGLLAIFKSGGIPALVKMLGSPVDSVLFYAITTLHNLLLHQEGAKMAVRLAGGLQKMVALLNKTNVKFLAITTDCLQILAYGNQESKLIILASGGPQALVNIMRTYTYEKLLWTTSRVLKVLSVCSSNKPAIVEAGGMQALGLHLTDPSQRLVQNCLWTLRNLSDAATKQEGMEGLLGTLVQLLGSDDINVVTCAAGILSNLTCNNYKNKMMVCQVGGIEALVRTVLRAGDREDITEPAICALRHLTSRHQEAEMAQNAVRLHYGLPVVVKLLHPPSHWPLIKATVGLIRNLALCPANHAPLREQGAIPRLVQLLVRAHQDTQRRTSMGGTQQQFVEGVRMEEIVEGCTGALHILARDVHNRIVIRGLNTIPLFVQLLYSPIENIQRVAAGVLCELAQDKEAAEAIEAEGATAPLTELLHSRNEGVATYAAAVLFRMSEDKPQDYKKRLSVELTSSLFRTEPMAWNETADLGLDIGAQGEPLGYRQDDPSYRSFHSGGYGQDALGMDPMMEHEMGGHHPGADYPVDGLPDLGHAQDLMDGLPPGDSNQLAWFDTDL

Mahlavu = assay: Induction of apoptosis in human Mahlavu cells assessed as PARP cleavage after 24 to 48 hrs by Western blot analysis; assay type: functional, cell-based; summary of the method: as §1
[4] = Cytotoxicity against human Mahlavu cells assessed as growth inhibition after 72 hrs by sulforhodamine B assay; assay type: functional, cell-based; conditions: Homo sapiens, Mahlavu, 72 h; read-out: IC50
Summary of the method: (§2)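 Cells were grown at 37°C, 5% CO2 in DMEM with 10% FBS. They were seeded at 1000–3000 cells/well, grown 24 h, then exposed to compound at 2.5–40 µM for 72 h. Cells were fixed in 10% TCA for 1 h at 4°C, stained with 0.4% SRB in 1% acetic acid for 10 min, and the dye solubilized in 10 mM Tris. Absorbance was read at 515 nm; runs were in triplicate; IC50 was calculated, with fits of R2 0.8–1 accepted.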

[5] = Cytotoxicity against human FOCUS cells assessed as growth inhibition after 72 hrs by sulforhodamine B assay; assay type: functional, cell-based; conditions: Homo sapiens, FOCUS, 72 h; read-out: IC50; summary of the method: as §2
HepG2 = assay: Cytotoxicity against human HepG2 cells assessed as growth inhibition after 72 hrs by sulforhodamine B assay; assay type: functional, cell-based; conditions: Homo sapiens, HepG2, 72 h; read-out: IC50; summary of the method: as §2
[6] = Cytotoxicity against human Hep3B cells assessed as growth inhibition after 72 hrs by sulforhodamine B assay; assay type: functional, cell-based, Hep 3B2; conditions: Homo sapiens, Hep3B, 72 h; read-out: IC50; summary of the method: as §2
[7] = Effect on un-phosphorylated beta-catenin level in human Mahlavu cells after 24 to 48 hrs by Western blot analysis; assay type: ADME, cell-based; summary of the method: as §1

Activity [1] | Activity [2] | Activity [3] | SMILES | Activity (Mahlavu) | IC50 [4] [µM] | IC50 [5] [µM] | IC50 (HepG2) [µM] | IC50 [6] [µM] | Activity [7]
Active | Active | Active | COc1ccc(C2=Nn3c(nnc3C(C)c3ccc(CC(C)C)cc3)SC2)cc1 (stereo not drawn) | Active | 13.6 | 2.4 | 3.8 | 6.5 | Non-toxic
Active | Active | Active | Cc1ccc(C2=Nn3c(nnc3C(C)c3ccc(CC(C)C)cc3)SC2)cc1 (stereo not drawn) | Active | 8.5 | 6.8 | 7.3 | 5.3 | Non-toxic
